{
  "source": "ChEMBL document CHEMBL1255300",
  "about": "“Pharmacodynamics of the antibacterial effect and emergence of resistance to tomopenem, formerly RO4908463/CS-023, in an in vitro pharmacokinetic model of Staphylococcus aureus infection” (Antimicrob Agents Chemother, 2008)",
  "type_in_all_cases": "functional",
  "key": {"Staphylococcus aureus [1]": {"tested_on": "Staphylococcus aureus", "assay": "Antibacterial activity against methicillin-sensitive Staphylococcus aureus 5956 infected in in vitro pharmacokinetic model assessed as time required to 99.9% killing at 1500 mg, iv every 8 hrs using 10^6 CFU/ml inoculum"}, "Staphylococcus aureus [2]": {"tested_on": "Staphylococcus aureus", "assay": "Antibacterial activity against methicillin-sensitive Staphylococcus aureus 5956 infected in in vitro pharmacokinetic model assessed as time required to 99.9% killing at 750 mg, iv every 8 hrs using 10^6 CFU/ml inoculum"}, "Staphylococcus aureus [3]": {"tested_on": "Staphylococcus aureus", "assay": "Antibacterial activity against methicillin-resistant Staphylococcus aureus 33829 by 10% MH broth method", "procedure,_shortened": "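MIC by CLSI broth dilution, or by broth dilution in 10% Mueller-Hinton broth at nondoubling dilutions.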"}, "Staphylococcus aureus [4]": {"tested_on": "Staphylococcus aureus", "assay": "Antibacterial activity against methicillin-resistant Staphylococcus aureus 33921 in in vitro pharmacokinetic model assessed as viable count at 4 times of MIC", "procedure,_shortened": "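Preexposure population analysis: time-zero model samples plated on nutrient agar without drug and with drug at multiples of the 10% broth MIC. Growth reported as log CFU/ml, detection limit 2 log10.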"}, "Staphylococcus aureus [5]": {"tested_on": "Staphylococcus aureus", "assay": "T>MIC for static effect in methicillin-resistant Staphylococcus aureus 33827 in in vitro pharmacokinetic model after 24 hrs using 10^6 CFU/ml inoculum"}, "Staphylococcus aureus [6]": {"tested_on": "Staphylococcus aureus", "assay": "AUBKC (0 to 24 hrs) in methicillin-resistant Staphylococcus aureus 33827 infected in in vitro pharmacokinetic model at 750 mg, iv every 8 hrs using 10^8 CFU/ml inoculum", "procedure,_shortened": "(§1)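 Single-compartment dilutional in vitro PK model at 37°C in 10% Mueller-Hinton broth, stirred, flow 132 ml/h. […] Inoculum 10^6 CFU/ml added 45 min before dosing, or 10^8 CFU/ml run overnight. Viable counts with β-lactamase neutralisation. AUBKC by log-linear trapezoidal rule, at least triplicate.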"}, "Staphylococcus aureus [7]": {"tested_on": "Staphylococcus aureus", "assay": "Antibacterial activity against methicillin-resistant Staphylococcus aureus 33827 by broth dilution method", "procedure,_shortened": "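Standard CLSI broth dilution MIC.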"}, "Staphylococcus aureus [8]": {"tested_on": "Staphylococcus aureus", "assay": "AUBKC (0 to 24 hrs) in methicillin-resistant Staphylococcus aureus 33829 infected in in vitro pharmacokinetic model at 1500 mg, iv every 8 hrs using 10^6 CFU/ml inoculum", "procedure,_shortened": "as §1"}, "Staphylococcus aureus [9]": {"tested_on": "Staphylococcus aureus", "assay": "Antibacterial activity against methicillin-resistant Staphylococcus aureus 33921 infected in in vitro pharmacokinetic model assessed as time required to 99.9% killing at 750 mg, iv every 8 hrs using 10^6 CFU/ml inoculum"}, "Staphylococcus aureus [10]": {"tested_on": "Staphylococcus aureus", "assay": "AUBKC (0 to 24 hrs) in methicillin-sensitive Staphylococcus aureus 5956 infected in in vitro pharmacokinetic model at 1500 mg, iv every 8 hrs using 10^6 CFU/ml inoculum"}, "Staphylococcus aureus [11]": {"tested_on": "Staphylococcus aureus", "assay": "T>MIC in methicillin-resistant Staphylococcus aureus 33820 infected in vitro pharmacokinetic model at 750 mg, iv every 8 hrs"}, "Staphylococcus aureus [12]": {"tested_on": "Staphylococcus aureus", "assay": "Antibacterial activity against methicillin-resistant Staphylococcus aureus 33922 infected in in vitro pharmacokinetic model assessed as reduction in viable count at 750 mg, iv every 8 hrs measured after 24 hrs using 10^8 CFU/ml inoculum"}, "Staphylococcus aureus [13]": {"tested_on": "Staphylococcus aureus", "assay": "AUBKC (0 to 24 hrs) in methicillin-resistant Staphylococcus aureus 33815 infected in in vitro pharmacokinetic model at 1500 mg, iv every 8 hrs using 10^6 CFU/ml inoculum", "procedure,_shortened": "as §1"}, "Staphylococcus aureus [14]": {"tested_on": "Staphylococcus aureus", "assay": "Antibacterial activity against methicillin-resistant Staphylococcus aureus 33827 infected in in vitro pharmacokinetic model assessed as reduction in viable count at 1500 mg, iv every 8 hrs measured after 24 hrs using 10^6 CFU/ml inoculum", "procedure,_shortened": "(§2)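 Single-compartment dilutional in vitro PK model, 10% Mueller-Hinton broth, 37°C, stirred, dilution 132 ml/h. […] Inoculum 10^6 CFU/ml (added 45 min pre-dose) or 10^8 CFU/ml (run overnight). Viable counts by spiral plating, beta-lactamase neutralization, detection limit 10^2 CFU/ml. At least triplicate.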"}, "Staphylococcus aureus [15]": {"tested_on": "Staphylococcus aureus", "assay": "T>MIC in methicillin-sensitive Staphylococcus aureus 5956 infected in vitro pharmacokinetic model at 750 mg, iv every 8 hrs"}, "Staphylococcus aureus [16]": {"tested_on": "Staphylococcus aureus", "assay": "Antibacterial activity against methicillin-resistant Staphylococcus aureus 33827 infected in in vitro pharmacokinetic model assessed as time required to 99.9% killing at 1500 mg, iv every 8 hrs using 10^6 CFU/ml inoculum", "procedure,_shortened": "as §2"}, "Staphylococcus aureus [17]": {"tested_on": "Staphylococcus aureus", "assay": "AUBKC (0 to 48 hrs) in methicillin-resistant Staphylococcus aureus 33820 infected in in vitro pharmacokinetic model at 1500 mg, iv every 8 hrs using 10^6 CFU/ml inoculum", "procedure,_shortened": "as §1"}, "Staphylococcus aureus [18]": {"tested_on": "Staphylococcus aureus", "assay": "T>MIC for 2-log drop in count in methicillin-sensitive Staphylococcus aureus 5956 in in vitro pharmacokinetic model after 24 hrs using 10^6 CFU/ml inoculum"}, "Staphylococcus aureus [19]": {"tested_on": "Staphylococcus aureus", "assay": "AUBKC (0 to 48 hrs) in methicillin-resistant Staphylococcus aureus 33815 infected in in vitro pharmacokinetic model at 1500 mg, iv every 8 hrs using 10^6 CFU/ml inoculum", "procedure,_shortened": "as §1"}},
  "data": [
    {"molecule": "C[C@@H](O)[C@H]1C(=O)N2C(C(=O)O)=C(S[C@H]3C[C@@H](C(=O)N4CC[C@H](NC(=O)CNC(=N)N)C4)N(C)C3)[C@H](C)[C@H]12", "note": "[TOMOPENEM]", "values": [
      {"measurement": "Time", "setting": "Staphylococcus aureus [1]", "result": 8, "unit": "h"},
      {"measurement": "Time", "setting": "Staphylococcus aureus [2]", "result": 6, "unit": "h"},
      {"measurement": "MIC", "setting": "Staphylococcus aureus [3]", "result": 0.5, "unit": "µg/mL"},
      {"measurement": "log10CFU/ml", "setting": "Staphylococcus aureus [4]", "result": "<2"},
      {"measurement": "fT>MIC", "setting": "Staphylococcus aureus [5]", "result": 15.4, "unit": "%"},
      {"measurement": "AUBC", "setting": "Staphylococcus aureus [6]", "result": 77.4, "unit": "log10CFU/ml.hr"},
      {"measurement": "MIC", "setting": "Staphylococcus aureus [7]", "result": 2, "unit": "µg/mL"},
      {"measurement": "AUBC", "setting": "Staphylococcus aureus [8]", "result": 30, "unit": "log10CFU/ml.hr"},
      {"measurement": "Time", "setting": "Staphylococcus aureus [9]", "result": 12, "unit": "h"},
      {"measurement": "AUBC", "setting": "Staphylococcus aureus [10]", "result": 22.7, "unit": "log10CFU/ml.hr"},
      {"measurement": "fT>MIC", "setting": "Staphylococcus aureus [11]", "result": 73, "unit": "%"},
      {"measurement": "log10CFU/ml", "setting": "Staphylococcus aureus [12]", "result": 5},
      {"measurement": "AUBC", "setting": "Staphylococcus aureus [13]", "result": 12.5, "unit": "log10CFU/ml.hr"},
      {"measurement": "log10CFU/ml", "setting": "Staphylococcus aureus [14]", "result": 4},
      {"measurement": "fT>MIC", "setting": "Staphylococcus aureus [15]", "result": 100, "unit": "%"},
      {"measurement": "Time", "setting": "Staphylococcus aureus [16]", "result": 12, "unit": "h"},
      {"measurement": "AUBC", "setting": "Staphylococcus aureus [17]", "result": 23.4, "unit": "log10CFU/ml.hr"},
      {"measurement": "fT>MIC", "setting": "Staphylococcus aureus [18]", "result": 8.7, "unit": "%"},
      {"measurement": "AUBC", "setting": "Staphylococcus aureus [19]", "result": 12.5, "unit": "log10CFU/ml.hr"}
    ]}
  ]
}
